Experimental data from different studies.
Compare with care: the assays were run in different laboratories.
CDK4 with cyclin D1: Cyclin-dependent kinase 4, with cyclin D1 (CDK4, Homo sapiens, UniProt P11802)
CDK4 with cyclin D3: Cyclin-dependent kinase 4, with cyclin D3 (CDK4, Homo sapiens, UniProt P11802)
CDK4: Cyclin-dependent kinase 4 (CDK4, Homo sapiens, UniProt P11802)

SMILES | target | test | setting | endpoint | value
F[C@@H]1CCN(c2nccc(-c3cnn4ncccc34)n2)C1 | CDK4 with cyclin D1 | binding | 1 µM | remaining binding | 100%
Cc1ccc(NC(=O)c2ccc(C)c(C(F)(F)F)c2)cc1C#Cc1nn(C2CCC(O)CC2)c2ncnc(N)c12 (stereo not shown) | CDK4 with cyclin D3 | cell-free assay | 10 µM | remaining signal | 86%
O=C1Nc2ccc(Cl)cc2C1=Cc1cc(Cl)c(O)c(Cl)c1 | CDK4 with cyclin D3 | cell-free assay | 0.5 µM | remaining signal | 94.8%
CN(C)c1nccc(-c2cnc3ncccn23)n1 | CDK4 | binding | 1 µM | remaining binding | 71%
COc1cc(Cl)c(C(=O)N[C@@H](CN[C@H]2CC[C@@H](N)CC2)Cc2ccc(C#N)cc2)cc1-c1ccc(CN[C@H](C)c2ccc(C)cc2)o1 | CDK4 with cyclin D3 | enzyme activity, inhibitor | 1 µM | remaining activity | 103%
O=C(c1ccccc1F)[C@H]1Cc2c(cc([N+](=O)[O-])cc2[N+](=O)[O-])[C@@H](O)[C@@]12C(=O)Nc1ccccc12 | CDK4 | cell-free assay, inhibitor, TR-FRET | 1 µM | inhibition | 38.9%
CNC(=O)c1ccc(Nc2ncc(C(F)(F)F)c(NCc3nccnc3N(C)S(C)(=O)=O)n2)cc1 | CDK4 with cyclin D1 | cell-free assay, competition with immobilised ligand | 0.1 µM | remaining binding | 100%
COc1ccc(OC)c2c(=S)c3ccccc3[nH]c12 | CDK4 with cyclin D1 | cell-free assay | 0.5 µM | remaining signal | 93.5%
O=C(Nc1cnn(-c2csc(C(=O)NC3COC3)c2)c1)Nc1ccccc1Cl | CDK4 with cyclin D1 | enzyme activity, inhibitor | 5 µM | remaining activity | 92.2%
CO[C@@H](C)c1c(Nc2ccc([C@@H](N(C)C(=O)C3CCS(=O)(=O)CC3)C(F)(F)F)cc2)cnc2cc(Cl)nn12 | CDK4 | cell-free assay, competition with immobilised ligand | 1 µM | remaining binding | 100%
O=C(c1ccccc1)[C@H]1Cc2c(cc([N+](=O)[O-])cc2[N+](=O)[O-])[C@H](O)[C@]12C(=O)Nc1ccccc12 | CDK4 | cell-free assay, inhibitor, TR-FRET | 1 µM | inhibition | 30.8%
CN1CCN(c2cnc3c(C4CCN(C(=O)c5ccc(OC(F)(F)F)cc5N)CC4)ncnc3c2)CC1 | CDK4 | cell-free assay, competition with immobilised ligand | 1 µM | remaining binding | 100%
COc1ccc(C(=O)[C@H]2Cc3c(cc([N+](=O)[O-])cc3[N+](=O)[O-])[C@@H](O)[C@@]23C(=O)Nc2ccccc23)cc1 | CDK4 | cell-free assay, inhibitor, TR-FRET | 1 µM | inhibition | 39.3%
COc1ccc2c(c1)O[C@@H](c1ccc(OC)c(OC)c1)C[C@H]2NC(=O)C1(c2ccc3c(c2)OC(F)(F)O3)CC1 | CDK4 with cyclin D1 | cell-free assay, competition with immobilised ligand | 1 µM | remaining binding | 100%
CC(C)(O)[C@H]1CC[C@H](Nc2ccc3ncc(-c4cccc(C(F)(F)F)c4)n3n2)CC1 | CDK4 with cyclin D1 | enzyme activity, inhibitor | 1 µM | remaining activity | 90.5%
Cc1nccc(COC(=O)N2C[C@@H]3[C@@H](CNC(=O)c4ccc5[nH]nnc5c4)[C@@H]3C2)n1 | CDK4 with cyclin D1 | cell-free assay, competition with immobilised ligand | 1 µM | remaining binding | 90%
COc1cc2c(cc1OC)-c1[nH]nc(Nc3cccc(F)c3)c1C2 | CDK4 with cyclin D1 | cell-free assay | 0.5 µM | remaining signal | 93.9%
CN(CCCC(F)(F)F)c1nccc(-c2cnn3ncccc23)n1 | CDK4 | binding | 1 µM | remaining binding | 100%
O=C(N[C@H]1CCCCC/C=C\C2C[C@@]2(C(=O)O)NC(=O)[C@@H]2C[C@@H](Oc3ccncc3)CN2C1=O)OC1CCCC1 (stereo partly shown) | CDK4 | binding, competition with immobilised ligand | 1 µM | remaining binding | 100%
